For series [1], the system named is Influenza A virus. Nature of the series: Antiviral activity against Influenza A Puerto Rico/8/34/H1N1 infected in MDCK cells assessed as inhibition of viral replication measured in supernatants of infected cells after 24 hrs by hemagglutination assay. Type of series: functional, organism-based. Particulars: A/Puerto Rico/8/1934(H1N1).
Series [2] concerns Influenza A virus. In words: Antiviral activity against Influenza A Puerto Rico/8/34/H1N1 infected in human A549 cells assessed as inhibition of hemagglutinin expression at 20 uM treated immediately after infection for 2 to 6 hrs followed by maintaining cells in fresh medium without compound for 24 hrs followed by infecting monolayer MDCK cells with supernatant for 24 hrs by time-of-addition assay. The series is classed as functional, organism-based. Conditions: A/Puerto Rico/8/1934(H1N1), time 2-6 hrs. The method, boiled down:
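A549 cells infected with PR8 H1N1 received 20 μM compound immediately after adsorption for 2, 4 or 6 h, then fresh medium to 24 h; supernatants infected fresh MDCK for 24 h; anti-HA in-cell western; RFU % vs untreated infected; 4 replicates from two experiments.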

Series [3] deals with West Nile virus. Nature of the series: Antiviral activity against West Nile virus lineage 1 (Italy/2009) infected in pre-seeded Huh-7 cells assessed as inhibition of viral replication incubated for 48 hrs by immunodetection based plaque reduction assay. Particulars: Huh-7, 48 h. Type of series: functional, organism-based.
Series [4] can be described thus: Toxicity in human A549 cells assessed as effect on host cell membrane. Type of series: cell-based.
Series [5] in a line: Stability of the compound in presence of 40 mM H2O2 in ethanol measured after 6 days. Type of series: physicochemical. Conditions: 144 h; time 6 day.
Series [6] is described as follows: Selectivity index, ratio of CC50 for human A549 cells to IC50 for Influenza A Puerto Rico/8/34/H1N1 infected in human A549 cells. The series is classed as toxicity, cell-based. Conditions: read-out: Selectivity Index. The method, boiled down: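 MDCK or A549 cells (2.5 × 10⁵/well) infected with A/Puerto Rico/8/34 H1N1 for 1 h at 37 °C, then washed. Compound (0.5–20 μM) added in 2% FBS medium for 24 h, with DMSO final ≤0.2%. Virus in supernatants read by hemagglutination. CC₅₀ by MTT (2 × 10⁴ cells/well, same concentrations, 24 h, absorbance 570 nm). SI = CC₅₀/IC₅₀.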

The nature of series [7]: Inhibition of full length Dengue virus 2 NS5 RNA dependent RNA polymerase incubated for 10 mins by picogreen staining based fluorescent analysis (Rvb= 0.32+/-0.05 uM). The arrangement: species or system dengue virus type 2.
For series [8], the system named is Influenza A virus. Nature of the series: Antiviral activity against Influenza A/California/04/2009H1N1 infected in human A549 cells assessed as reduction in viral protein expression at 20 uM pretreated for 2 hrs followed by staining with anti-Flu antibody observed at 24 hrs post infection by In-cell western assay. The series is classed as functional, organism-based.

Another series addresses CDK9/cyclin T1 (Homo sapiens, UniProt P50750). In words: Inhibition of human full length CDK9/ His-tagged cT1 assessed as residual activity at 5 uM using CDKtide as a substrate in the presence of BSA incubated for 10 mins by scintillation counting analysis relative to control. The series is classed as protein-complex assay. Particulars: full length CDK9/His-tagged cyclin T1 complex, probe CDKtide, read-out: Activity. The procedure, abridged:
(§1)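 Compounds at fixed 5 μM; 10–50 ng kinase, substrate and NP-40/BSA per supplementary table, 10 μL at 30 °C for 10 min in low-binding tubes. Reactions spotted on filter, dried, scintillation counted. Mean ± SD of two independent experiments.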

Another series concerns Zika virus. Nature of the series: Antiviral activity against Zika virus H/PF/2013 infected in pre-seeded Huh-7 cells assessed as inhibition of viral replication incubated for 72 hrs by immunodetection based plaque reduction assay. Type of series: functional, organism-based. Particulars: H/PF/2013, Huh-7, 72 h. Background: Plaques are areas of infected cells; plaque reduction assays count them against a control.

Series [9] is described as follows: Selectivity index, ratio of CC50 for human Huh-7 cells to IC50 for West Nile virus lineage 1 (Italy/2009) infected in pre-seeded Huh-7 cells assessed as inhibition of viral replication incubated for 48 hrs by immunodetection based plaque reduction assay. Particulars: read-out: Selectivity Index. Type of series: toxicity, cell-based.
The next series concerns SARS-CoV-2. In words: Antiviral activity against SARS-COV 2 infected in quadruplicate Vero E6 cells with DYRA supernatant assessed as reduction in viral replication at 0.8 uM. Type of series: functional. Particulars: Severe acute respiratory syndrome coronavirus 2, Vero C1008.
Series [10] deals with Fyn (Tyrosine-protein kinase Fyn) (Homo sapiens, UniProt P06241). In words: Inhibition of human recombinant N terminal His6 tagged full length Fyn assessed as residual activity at 5 uM using […] as a substrate in the presence of NP-40 incubated for 10 mins by scintillation counting analysis relative to control. Particulars: probe […], read-out: Activity. The method, boiled down: as §1
Sequence of Fyn (Tyrosine-protein kinase Fyn) (P06241 whole entry): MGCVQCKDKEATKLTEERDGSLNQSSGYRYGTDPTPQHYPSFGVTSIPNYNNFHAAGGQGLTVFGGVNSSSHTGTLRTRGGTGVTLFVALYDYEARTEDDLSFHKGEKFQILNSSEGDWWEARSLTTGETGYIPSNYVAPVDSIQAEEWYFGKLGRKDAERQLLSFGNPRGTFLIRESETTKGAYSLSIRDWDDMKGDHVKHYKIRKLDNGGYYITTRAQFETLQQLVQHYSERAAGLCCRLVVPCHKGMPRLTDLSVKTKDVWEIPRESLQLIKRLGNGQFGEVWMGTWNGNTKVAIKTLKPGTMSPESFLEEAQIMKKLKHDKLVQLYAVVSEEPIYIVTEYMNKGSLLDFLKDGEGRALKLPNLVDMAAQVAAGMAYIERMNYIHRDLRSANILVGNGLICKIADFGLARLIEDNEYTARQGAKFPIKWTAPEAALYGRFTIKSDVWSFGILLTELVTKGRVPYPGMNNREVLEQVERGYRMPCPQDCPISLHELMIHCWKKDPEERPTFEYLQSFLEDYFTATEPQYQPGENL

In series [11] the test system is West Nile virus. In words: Antiviral activity against West Nile virus lineage 1 (Italy/2009) infected in pre-seeded Huh-7 cells assessed as inhibition of viral replication incubated for 48 hrs by immunodetection based direct yield reduction assay. Type of series: functional, organism-based. Conditions: huh-7.
A further series has as its system Huh-7. Nature of the series: Effect on formation of DENV replication complex in human Huh-7 cells assessed as reduction NS3:NS5 colocalization into nucleus at 50 uM measured after 16 to 24 hrs by DAPI staining based confocal microscopy analysis. Type of series: functional, cell-based. Conditions: time 16-24 hrs. The method, boiled down:
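DENV-2-infected Huh-7 cells (MOI 0.05) treated at 50 μM, fixed at 8–24 h, stained for NS3/NS5; confocal colocalization by Manders coefficients with Costes P ≥95% as signal; versus untreated control; repeated at least twice.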

Series [12] in a line: Selectivity index, ratio of CC50 for human Huh-7 cells infected with SARS-COV-2 to IC50 for SARS-COV 2 infected in human Huh-7. The series is classed as toxicity. Particulars: read-out: Selectivity Index.
Series [13] can be described thus: Selectivity index, ratio of CC50 for human Huh-7 cells to IC50 for Dengue virus serotype 2 New Guinea C infected in pre-seeded Huh-7 cells assessed as inhibition of viral replication incubated for 72 hrs by immunodetection based secondary yield reduction assay. The series is classed as toxicity, cell-based. Conditions: read-out: Selectivity Index.
Series [14] can be described thus: Selectivity index, ratio of CC50 for human Huh-7 cells to IC50 for Zika virus H/PF/2013 infected in pre-seeded Huh-7 cells assessed as inhibition of viral replication incubated for 72 hrs by immunodetection based secondary yield reduction assay. Type of series: toxicity, cell-based. Conditions: read-out: Selectivity Index.
In series [15] the test system is Influenza A virus. Nature of the series: Antiviral activity against Influenza A Puerto Rico/8/34/H1N1 infected in human A549 cells assessed as reduction in viral protein expression at 20 uM treated for 2 to 6 hrs post infection and measured following infection of MDCK cells with supernatant for 24 hrs by time-of-addition assay. The series is classed as functional, organism-based. Conditions: A/Puerto Rico/8/1934(H1N1), time 2-6 hrs.

In a further series the test system is dengue virus type 2. Nature of the series: Antiviral activity against Dengue virus serotype 2 New Guinea C infected in pre-seeded Huh-7 cells assessed as inhibition of viral replication incubated for 72 hrs by immunodetection based secondary yield reduction assay. Type of series: functional, organism-based. Conditions: Dengue virus, New Guinea C, Huh-7, 72 h; read-out: IC50.

Series [16] relates to Influenza A virus. In words: Antiviral activity against Influenza A Puerto Rico/8/34/H1N1 infected in human A549 cells assessed as inhibition of hemagglutinin expression at 20 uM treated 2 to 6 hrs post infection for 24 hrs followed by infection in fresh monolayer of MDCK cells with supernatant for 24 hrs by time-of-addition assay. Type of series: functional, organism-based. Conditions: A/Puerto Rico/8/1934(H1N1), time 2-6 hrs.

Series [17] is described as follows: Cytotoxicity against African green monkey Vero E6 cells infected with SARS-COV-2 by celltiter-glo luminescent cell viability assay. The series is classed as cell-based, Vero C1008. Conditions: chlorocebus sabaeus, Vero E6 cells infected with SARS-COV-2. The procedure, abridged: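 Compound-exposed cells assessed by CellTiter-Glo luminescence versus DMSO control; CC50 from dose-response.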

The nature of series [18]: Selectivity index, ratio of CC50 for human Calu-3 cells infected with SARS-COV-2 to IC50 for SARS-COV 2 infected in human Calu-3 cells. Type of series: toxicity, cell-based. Particulars: read-out: Selectivity Index.

The source made the active and inactive calls. The rule behind the calls is not given here. Where only a bound is given, the exact number is not on record here.

1 compound from ChEMBL document CHEMBL4842338, “System-oriented optimization of multi-target 2,6-diaminopurine derivatives: Easily accessible broad-spectrum antivirals active against flaviviruses, influenza virus and SARS-CoV-2” (Eur J Med Chem, 2021) can be followed below.

Sequence of CDK9/cyclin T1 (O60563 whole entry): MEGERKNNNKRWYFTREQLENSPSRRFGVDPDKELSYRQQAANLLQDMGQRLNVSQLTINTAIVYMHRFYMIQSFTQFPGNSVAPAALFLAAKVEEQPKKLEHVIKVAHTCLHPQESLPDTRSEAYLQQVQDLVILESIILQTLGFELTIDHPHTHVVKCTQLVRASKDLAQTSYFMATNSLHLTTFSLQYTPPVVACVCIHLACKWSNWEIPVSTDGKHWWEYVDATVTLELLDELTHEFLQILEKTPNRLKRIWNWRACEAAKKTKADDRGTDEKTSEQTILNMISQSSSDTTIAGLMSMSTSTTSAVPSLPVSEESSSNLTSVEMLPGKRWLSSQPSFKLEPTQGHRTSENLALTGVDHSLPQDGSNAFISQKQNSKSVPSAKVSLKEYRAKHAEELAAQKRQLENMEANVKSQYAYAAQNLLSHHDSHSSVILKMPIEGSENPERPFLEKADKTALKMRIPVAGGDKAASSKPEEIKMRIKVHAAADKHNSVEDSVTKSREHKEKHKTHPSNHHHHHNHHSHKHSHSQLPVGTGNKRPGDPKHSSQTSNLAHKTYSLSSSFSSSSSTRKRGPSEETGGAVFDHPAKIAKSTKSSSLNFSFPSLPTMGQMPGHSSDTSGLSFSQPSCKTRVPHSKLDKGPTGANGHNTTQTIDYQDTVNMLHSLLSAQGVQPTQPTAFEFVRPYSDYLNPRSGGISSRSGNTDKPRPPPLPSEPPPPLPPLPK
Sequence of CDK9/cyclin T1 (P50750 whole entry): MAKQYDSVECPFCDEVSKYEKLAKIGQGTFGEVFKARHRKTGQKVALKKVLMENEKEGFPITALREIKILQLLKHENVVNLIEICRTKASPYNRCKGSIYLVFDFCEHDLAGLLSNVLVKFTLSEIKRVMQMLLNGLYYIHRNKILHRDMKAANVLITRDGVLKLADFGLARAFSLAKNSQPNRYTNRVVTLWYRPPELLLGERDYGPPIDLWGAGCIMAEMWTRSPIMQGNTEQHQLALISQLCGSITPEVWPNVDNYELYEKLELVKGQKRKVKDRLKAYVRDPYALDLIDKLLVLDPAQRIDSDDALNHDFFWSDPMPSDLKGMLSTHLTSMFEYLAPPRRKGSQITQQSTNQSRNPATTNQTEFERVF

For `FC(F)(F)c1cccc(Nc2nc(NCCOc3ccccc3)nc3[nH]cnc23)c1`, the IC50 was 5.3 µM in the series with Influenza A virus [1]; 3.9 µM with West Nile virus [3]; 43.7 µM in series [7]; 0.5 µM with Zika virus; “Not Active” with West Nile virus [11]; 2.6 µM in the series on dengue virus type 2. The Activity entry with Influenza A virus [2], in the series with Influenza A virus [8], with Huh-7 and in the series with Influenza A virus [15] was “Active” each time. Further, in series [4], the Activity result is “Toxic”. In addition, the Stabilty entry in [5] is reported as “Unstable”. Further, the selectivity ratio is 11 in series [6], 74 in series [12] and 240 in series [18]. Also, the activity at 10 min, 5 µM (at CDK9/cyclin T1; in series [10]) was over 98% throughout. For the same compound, the selectivity ratio at 48 h in series [9] was 51. In addition, the inhibition at 0.8 µM in the series with SARS-CoV-2 came out at 83.5%. In addition, the results for the selectivity ratio at 72 h in series [13] and in [14] were 77 and 182, respectively. In addition, the Activity entry in the series on Influenza A virus [16] was “inactive”. For the same compound, the CC50 in series [17] came out at 200 µM.

The term IC50 denotes the concentration needed to halve the response being measured. The inhibition is the change of the read-out against control, counted positive when it falls. As usually defined, the CC50 is the concentration giving 50% cytotoxicity.
